Measured values from publication PMC11480350 (Nature Communications, 2024).
Where a SMILES comes first, the peptide text is derived from it. Where no end group is shown, it is not given here. [ ]: non-standard residue; d: D form. The star is where a group is joined. pS = N[C@@H](COP(=O)(O)O)C(=O)O; Cbz = O=C(OCc1ccccc1)*

Legend:
SCMC = assay: Strep pull-down of 14-3-3 paralogs; type: binding, mouse; conditions: Strep-Tactin pull-down, purified SCMC and 14-3-3 paralogs, SDS-PAGE
Summary of the method: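 SCMC was expressed in Sf9 cells for 60 h at 27 °C: His-MATER 1–1059, Strep-TLE6 48–581, Strep-FLOPED 1–164, Strep-FILIA 1–124 or 1–256. It was purified by Ni-NTA, anion exchange and Superose 6. GST-14-3-3 paralogs came from E. coli, were 3C-cleaved, and went through anion exchange and Superdex 200. Proteins were mixed with SCMC or buffer control and captured on Strep-Tactin at 4 °C. Washes contained 0.5% NP-40 and elution used 50 mM biotin. Read-out was SDS-PAGE/immunoblot.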

Mouse zygotes = assay: Early embryonic development of zygotes with PKA inhibitor; type: cell-based; conditions: H89 20 μM, commencing from 72 h pHCGi
mouse 14-3-3γ = assay: 14-3-3γ degradation, immunoblotting in HEK-293F cells; type: cell-based
14-3-3γ [1] = biological target: T1, 14-3-3γ (Mus musculus, UniProt P61982); assay: Isothermal titration calorimetry; type: binding; conditions: ITC, 25 °C, pH 7.5, 3 independent experiments
T1 sequence (P61982 1-247): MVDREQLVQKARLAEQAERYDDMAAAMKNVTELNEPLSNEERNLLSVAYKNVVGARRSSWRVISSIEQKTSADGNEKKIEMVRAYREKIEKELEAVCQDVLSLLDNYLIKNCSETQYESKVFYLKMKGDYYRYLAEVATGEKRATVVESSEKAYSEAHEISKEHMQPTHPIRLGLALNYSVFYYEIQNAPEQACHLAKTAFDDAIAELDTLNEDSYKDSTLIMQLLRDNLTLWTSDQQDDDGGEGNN
Summary of the method: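 Mouse 14-3-3γ was expressed in E. coli as a GST fusion and purified on glutathione resin. The tag was cut with 3C protease, then the protein was polished by anion exchange and Superdex 200. TLE6 phosphopeptides were titrated into 14-3-3γ (e.g., 1.3 mM peptide into 50 μM protein). Data were corrected for dilution heat and curve-fitted for Kd. Three independent titrations, mean ± S.D.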

14-3-3γ [2] = biological target: 14-3-3γ (UniProt P61982); assay: anti-Flag; conditions: reference: wild-type TLE6
[3] = biological target: His-tagged 14-3-3γ (mouse) (UniProt P61982); assay: ITC

14-3-3γ: mouse 14-3-3 paralog γ (1–247 aa)
binding to the SCMC (SCMC): most potent binding partner

O=S(=O)(NCCNC/C=C/c1ccc(Br)cc1)c1cccc2cnccc12 [H89]
progression of early embryonic development (Mouse zygotes): markedly retarded

CC(C)C[C@@H](C=O)NC(=O)[C@H](CC(C)C)NC(=O)[C@H](CC(C)C)NC(=O)OCc1ccccc1 [MG132] (Cbz-Leu-Leu-Leu-aldehyde)
decrease in the protein level of 14-3-3γ (mouse 14-3-3γ; MG132 20 μM with cycloheximide 100 μg/ml): effectively rescued

C[C@@H]1C[C@@H]([C@H](O)CC2CC(=O)NC(=O)C2)C(=O)[C@@H](C)C1 [cycloheximide]
level of exogenous mouse 14-3-3γ (mouse 14-3-3γ; cycloheximide 100 μg/ml): gradually degraded

TLE6 (133–144): wild-type TLE6 peptide, residues 133–144 (TRRRFLSESDEL)
binding to 14-3-3γ (in words) (14-3-3γ [1]): cannot bind to 14-3-3γ

TLE6 (203–214): wild-type TLE6 peptide, residues 203–214 (QPRHRNSLSDSA)
binding to 14-3-3γ (in words) (14-3-3γ [1]): cannot bind to 14-3-3γ

TLE6 (217–228) pS223: phosphopeptide of TLE6 residues 217–228 carrying phosphorylated Ser223 (FLIKSP[pS]ALLDY)
binding to 14-3-3γ (in words) (14-3-3γ [1]): cannot bind to 14-3-3γ

TLE6 (from UniProt Q9WVB3) S139A
binding against the reference (14-3-3γ [2]; sites S139): weaker

TLE6 (from UniProt Q9WVB3) S209A
binding against the reference (14-3-3γ [2]; sites S209): weaker

QPRHRN[pS]LSDSA [TLE6 (203–214) pS209 phosphopeptide]
Kd [3]: 315 µM

TRRRFL[pS]ESDEL [TLE6 (133–144) pS139 phosphopeptide]
Kd [3]: 55.8 µM
